Experimental data gathered from unrelated publications.
Protocols differ between the studies behind these lines.
Cell line: MCF7
Observed: cell growth or viability

COc1cc2ncnc(Nc3ccc4c(c3)/C(=C/c3ccccc3)C(=O)N4)c2cc1OC  IC50 (MTT): 18.6 µM
Cc1ccc(-c2cc(-c3ccc(Cl)cc3)c3c(=O)[nH]c(=O)[nH]c3n2)cc1  IC50 (MTT; 48 h): 9.67 µM
CC(=O)Nc1ccc(/C(C)=N/N=c2\sc(C(C)=O)nn2-c2ccc(C)cc2)cc1  viability (MTT; 2.5 µM): 34.6%
COc1ccc(COC[C@@](O)(CNCc2ccccc2)[C@@H]2CC[C@@H](C)C[C@H]2OCc2ccc(OC)cc2)cc1  inhibition (MTT; 30 µM; 72 h): 102%
CC(=NNC(=O)c1ccccc1O)c1ccc(Nc2nnc(-c3ccc(Cl)cc3)c3ccccc23)cc1  viability (MTT; 0.312 µM; 24 h): 99.3%
C=CC(=O)NC1CCN(c2ncc3ncnc(Nc4ccc(Oc5ccc6c(c5)ncn6C)c(C)c4)c3n2)CC1  EC50: 5.22 µM
C[C@@H]1CC[C@@H]([C@](O)(CNCc2cccc3ccccc23)COCc2ccccc2)[C@H](OCc2ccccc2)C1  inhibition (MTT; 30 µM; 72 h): 87.7%
O=C(Nc1ccc(Oc2nnc(-c3ccc(Cl)cc3)c3ccccc23)cc1)c1cccc([N+](=O)[O-])c1  viability (MTT; 0.625 µM; 24 h): 9.78%
COc1cccc(CNC[C@@](C)(O)[C@@H]2CC[C@@H](C)C[C@H]2OCc2ccccc2)c1  inhibition (MTT; 10 µM; 72 h): 76.8%
COc1ccc(-c2cc(-c3ccc(Br)cc3)c3c(=O)n(C)c(=O)n(C)c3n2)cc1  IC50 (MTT; 48 h): 29.4 µM
CCN1CCN(Cc2ccc(Nc3ncc(F)c(-c4cc(F)c5nc(C)n(C(C)C)c5c4)n3)nc2)CC1  EC50 (5 days): 0.009 µM
COc1ccc(-c2cc(-c3cccc(Br)c3)c3c(=O)[nH]c(=O)[nH]c3n2)cc1  IC50 (MTT; 48 h): 13.7 µM
CC(=NNC(N)=S)c1ccc(Nc2nnc(-c3ccc(Cl)cc3)c3ccccc23)cc1  cell death (MTT; 0.156 µM): 49.5%
CC(=O)c1nn(-c2ccc(C)cc2)/c(=N/N=C(\C)c2ccc(NC(=O)c3ccccc3)cc2)s1  viability (MTT; 5 µM): 6.47%
O=C(Nc1ccc(Oc2nnc(-c3ccc(Cl)cc3)c3ccccc23)cc1)c1ccccc1  cell death (MTT; 2.5 µM): 93.4%
C[C@@H]1CC[C@@H]([C@](O)(CNCc2ccccc2)COCc2ccc(F)cc2)[C@H](OCc2ccc(F)cc2)C1  inhibition (MTT; 10 µM; 72 h): 95.7%
CCOC(=O)c1nn(-c2cccc(Cl)c2)/c(=N/N=C(\C)c2ccc(NC(=O)c3ccccc3)cc2)s1  viability (MTT; 1.25 µM): 2.59%
O=C(Nc1ccccc1)Nc1ccc(Oc2nnc(-c3ccc(Cl)cc3)c3ccccc23)cc1  viability (MTT; 0.312 µM; 24 h): 11.3%
O=C(CCn1c(=O)ccc2ccccc21)N1CCOCC1  inhibition (MTT; 100 µM; 48 h): 90.5%
COc1ccc(-c2cc(-c3ccc(OC)cc3)c3c(=O)n(C)c(=O)n(C)c3n2)cc1  IC50 (MTT; 48 h): 18.6 µM
Cc1nc(NC(=O)N2CCC[C@H]2C(N)=O)sc1-c1ccnc(C(C)(C)C(F)(F)F)c1  EC50 (5 days): 0.177 µM
COc1cc2ncnc(Nc3ccc4c(c3)/C(=C/c3cccc(Cl)c3)C(=O)N4C)c2cc1OC  IC50 (MTT): 4.62 µM
C[C@@H]1CC[C@@H]([C@](C)(O)CNCc2ccccc2)[C@H](OCc2ccccc2)C1  inhibition (MTT; 10 µM; 72 h): 97.6%
COc1ccc(-c2cc(-c3ccc(Br)cc3)c3c(=O)[nH]c(=O)[nH]c3n2)cc1  IC50 (MTT; 48 h): 9.94 µM
C[C@@H]1CC[C@@H]([C@](C)(O)CNCc2cccc3ccccc23)[C@H](OCc2ccccc2)C1  inhibition (MTT; 30 µM; 72 h): 92.2%
CO[C@H]1C[C@@H]2CC[C@@H](C)[C@@](O)(O2)C(=O)C(=O)N2CCCC[C@H]2C(=O)O[C@H]([C@H](C)C[C@@H]2CC[C@@H](OCCO)[C@H](OC)C2)CC(=O)[C@H](C)/C=C(\C)[C@@H](O)[C@@H](OC)C(=O)[C@H](C)C[C@H](C)/C=C/C=C/C=C/1C  EC50 (5 days): 0.0014 µM
C[C@@H]1CC[C@@H]([C@](O)(CNCc2ccc(F)cc2)COCc2ccc(F)cc2)[C@H](OCc2ccc(F)cc2)C1  inhibition (MTT; 10 µM; 72 h): 93.7%
CC(=O)c1nn(-c2ccccc2Cl)/c(=N/N=C(\C)c2ccc(NC(=O)c3ccccc3)cc2)s1  viability (MTT; 78 nM): 47.5%
COC(=O)COc1c(Cc2cc(C(C)(C)CC(C)(C)C)cc(-n3nc4ccccc4n3)c2OCC(=O)OC)cc(C(C)(C)CC(C)(C)C)cc1-n1nc2ccccc2n1  GI50 (MTT): 3.18 µM
CC(=O)Nc1ccc(Oc2nnc(-c3ccc(Cl)cc3)c3ccccc23)cc1  viability (MTT; 5 µM; 24 h): 3.72%
COc1ccc(-c2cc(-c3ccc(Cl)cc3)c3c(=O)n(C)c(=O)n(C)c3n2)cc1  IC50 (MTT; 48 h): 14.4 µM
